# Bioassay records as filed in PubChem.
# TCR CD3 inh – inhibitors of human TCR-CD3 interaction, primary screen, biochemical, fluorescence, TAMRA-labeled TCR probe | T-cell receptor (TCR) | inhibition, % at 9.4 µM | 360,000 tested, 0.37% active | AID 651800, 2012; in the data active means inhibition above about 19%;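 further: recombinant mutant TCR 2C K166C tagged with TAMRA read by polarization; 0% = receptor in buffer alone and 100% = receptor with positive control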
# PRMT1 FP inh – PRMT1 methyltransferase inhibitors, primary screen, biochemical, fluorescence polarization | inhibition, % at 2.79 µM | recombinant PRMT1, activity-based probe fluorescence polarization | Protein arginine N-methyltransferase 1 (Homo sapiens), Q99873 | 370,000 tested, 1.3% active | AID 652257, 2013;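 active means inhibition above about 21% made by adding two undisclosed values, limit read from the data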
# Target sequence (Q99873 whole entry, looked up): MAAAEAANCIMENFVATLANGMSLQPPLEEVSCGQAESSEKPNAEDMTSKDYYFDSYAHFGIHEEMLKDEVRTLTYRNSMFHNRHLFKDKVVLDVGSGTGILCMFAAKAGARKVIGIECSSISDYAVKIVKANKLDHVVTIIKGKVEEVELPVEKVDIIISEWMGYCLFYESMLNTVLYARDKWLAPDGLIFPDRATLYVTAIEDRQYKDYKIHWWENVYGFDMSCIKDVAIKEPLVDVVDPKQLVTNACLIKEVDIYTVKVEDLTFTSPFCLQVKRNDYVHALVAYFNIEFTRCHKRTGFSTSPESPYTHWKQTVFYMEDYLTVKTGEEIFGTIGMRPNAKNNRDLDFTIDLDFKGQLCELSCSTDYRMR
# SIAE inh – human SIAE inhibitors, primary screen, biochemical, fluorescence polarization, FP-Rh probe, 1536-well HTS. Sialate O-acetylesterase (Homo sapiens), Q9HAT2. SIAE FP-Rh probe binding. inhibition, % at 9.66 µM. 370,000 tested, 0.69% active. AID 1053197, 2014;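 active means inhibition above a cutoff: mean of compounds within the control limits plus 3 SD of those, cut at about 17% in these data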;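 further: 0% = plate median of compound wells and 100% = probe without SIAE protein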
# ABHD4 inh – ABHD4 inhibitors, primary screen, biochemical, fluorescence polarization, mouse | purified mABHD4, FP-Rh probe fluorescence polarization | 370,000 tested, 0.54% active | (Lyso)-N-acylphosphatidylethanolamine lipase (Mus musculus), Q8VD66 | AID 720543, 2013 | inhibition, % at 8.92 µM;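 active means inhibition exceeding the mean over every tested compound plus 3 SD, cut at about 30% in these data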;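 further: 0% = plate median of compound wells and 100% = S159A mutant with DMSO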
#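 Assay system: mABHD4 protein; medium: HEPES pH 7.0, NaCl, Pluronic buffer; dosing: 8.92 µM, single dose; schedule: 45 min + 60 min at 25 °C; signal: FP readout, ex 525 nm / em 598 nm; read-out: normalized percent inhibition of probe labeling; repeats: single replicate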
# HTRA1 inh – HTRA1 serine protease inhibitors, primary screen, biochemical, fluorescence polarization, HTS | inhibition, % at 5.96 µM | 340,000 tested, 0.5% active | recombinant HTRA1, FP-rhodamine activity-based probe | Q92743 | AID 504803, 2011; in the data active means inhibition above about 36%;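 further: 0% = enzyme with DMSO and 100% = wells lacking enzyme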
# ABHD4 confirm – ABHD4 inhibitors, retest, confirmation, biochemical, fluorescence polarization, mouse. shares compounds with ABHD4 inh. inhibition, % at 8.92 µM. 1,800 tested, 55% active. purified mABHD4, FP-Rh probe fluorescence polarization. AID 720658, 2013;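 active means mean inhibition across replicates above the hit cutoff set in the primary screen, cut at about 30% in these data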;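 further: 0% = wild-type ABHD4 with DMSO and 100% = catalytically dead S159A mutant with DMSO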
# * marks the source's active call; other numbers are inactive results; · = not tested or not shown. Hits are enriched below; roughly 2.6% of the tested compounds scored in any of these assays.
SMILES,TCR CD3 inh,PRMT1 FP inh,SIAE inh,ABHD4 inh,HTRA1 inh,ABHD4 confirm
Nc1c(O)ccc2c1C(=O)c1ccccc1C2=O,-11.6,16.0,0.7,44.8*,·,47.2*
COc1cccc(C(C(=O)NC2CCCC2)N2CCN(c3cc(C)ccc3C)CC2)c1OC (stereo not given),1.2,3.2,1.7,47.9*,·,6.1
O=C(NCCc1ccccc1)OCc1cn(-c2ccc(Cl)cc2)nn1,·,-1.9,-6.0,1.0,·,·
Oc1ccccc1-c1nc(N2CCCC2)c2ccccc2n1,8.0,-3.2,2.1,0.8,5.4,·
Cc1ccccc1Cn1cc(CN2[C@@H](Cc3ccccc3)COc3cc(Br)ccc3S2(=O)=O)nn1,·,-0.7,-1.2,-29.4,·,·
CCN(CC)S(=O)(=O)c1ccc(O)c(C(=O)OCC(=O)N2c3ccccc3CC2C)c1 (stereo not given),2.8,-10.6,9.1,55.7*,-10.3,57.5*
CCOC(=O)c1ccc(NC2=CC(=O)C(=O)c3ccccc32)cc1,15.4,6.8,7.4,30.0*,8.7,43.7*
CCOC(=O)C(=O)Nc1nc(-c2ccc3c(c2)CCN3C(=O)C2CC2)c(C)s1,5.8,-1.5,-0.3,38.9*,-1.8,18.5
Cc1cc(=O)oc2c(O)c(O)ccc12,10.0,11.8,10.1,29.6*,12.7,1.1
CC(C)OC(=O)CSc1nnc(-c2ccncc2)n1N,-0.4,1.9,-1.6,8.1,-3.8,·
Oc1ccc(/C=N/Nc2nc(N3CCCC3)nc(N3CCCC3)n2)cc1O,5.1,3.8,6.6,29.9*,27.3,24.6
CCN(CC)CCn1c(O)c(N=O)c2ccccc21,6.4,-2.5,-3.4,-0.2,-0.3,·
O=C(CNc1cccc2ccccc12)N/N=C/c1ccc(C(=O)O)cc1,-0.6,2.6,8.9,29.8*,4.4,21.2
CCN(CC)C(=O)c1sc2nc(Cc3ccccc3)[nH]c(=O)c2c1C,5.5,1.0,-5.8,36.8*,-14.1,39.5*
CCOc1ccccc1NC1=CC(=O)CC(c2ccccc2)C1 (stereo not given),-10.2,2.9,-2.8,36.8*,-16.6,-5.8
Nc1ccc2cc3ccc(N)cc3nc2c1,·,148.3*,11.3,32.0*,·,28.0
COCC(=O)Nc1ccc(C)c(Cl)c1,6.5,-3.3,11.4,5.8,2.1,·
Cc1ccc(C2=CCN(C)C(=O)N2c2ccc(Br)cc2)cc1,·,5.6,6.0,-18.4,·,·
CN(C)CCCNC(=O)C[C@H]1C[C@H](C(=O)N2CCCCC2)[C@@]2(C)c3[nH]c4ccc(Cl)cc4c3CCN2C1=O,-3.8,0.2,-2.2,0.6,0.5,·
Cc1cc(O)ccc1N/C=C/c1onc(C)c1[N+](=O)[O-],7.8,33.2*,3.6,55.6*,34.5,0.1
COc1ccccc1OCCNC(=O)c1ccc2c(c1)OCCO2,-1.6,3.7,3.5,30.7*,2.3,-2.1
COc1ccc(OC)c(NC(=O)CSc2ccc(-c3ccco3)nn2)c1,2.2,17.3,11.3,4.8,-3.5,·
Cc1cccc2c1c1ccc3c(c1n2C)C(=O)C=CC3=O,5.3,12.1,-9.4,48.4*,30.6,71.3*
O=C(CSc1nnc(-c2ccncc2)n1Cc1ccco1)Nc1cccc(O)c1,-4.9,6.4,-3.0,4.5,5.6,·
COc1ccccc1C(=O)n1ccc2ccc(-c3ccc4ccn(Cc5ccc(C#N)cc5)c4c3)cc21,·,-2.4,-3.1,-6.2,·,·
